Measurements reported in ChEMBL document CHEMBL1145439, “Fluorine-18-labeled benzamide analogues for imaging the sigma2 receptor status of solid tumors with positron emission tomography” (J Med Chem, 2007).

Tests used:
Liver [1] = test: Biodistribution in liver of mouse EMT6 tumor bearing BALB/c mouse at 10 to 20 uCi after 60 mins; assay type: ADME, organism-based; conditions: in vivo, 1 h
How it was run: (§1)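 EMT-6 cells (5×10^5 in 100 µL PBS) implanted s.c. in scapular region of female Balb/c mice (~2 months, 17-22 g); studied 7-10 days later at ~0.2 cm3 tumor. 18F tracer 10-20 µCi in 100-150 µL saline via tail vein; ≥4 mice per time point; tissue removed at sacrifice, weighed, gamma-counted; %ID/g calculated.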

Blood [2] = test: Biodistribution in blood of mouse EMT6 tumor bearing BALB/c mouse at 10 to 20 uCi after 30 mins; assay type: ADME, organism-based; conditions: in vivo, 0.5 h; how it was run: as §1
Heart [3] = test: Biodistribution in heart of EMT6 tumor bearing BALB/c mouse at 10 to 20 uCi after 120 mins; assay type: ADME, organism-based; conditions: in vivo, 2 h; how it was run: as §1
Kidney [4] = test: Biodistribution in kidney of mouse EMT6 tumor bearing BALB/c mouse at 10 to 20 uCi after 120 mins; assay type: ADME, organism-based; conditions: in vivo, 2 h; how it was run: as §1
Liver [5] = test: Biodistribution in liver of mouse EMT6 tumor bearing BALB/c mouse at 10 to 20 uCi after 120 mins; assay type: ADME, organism-based; conditions: in vivo, 2 h; how it was run: as §1
Bone [6] = test: Biodistribution in bone of mouse EMT6 tumor bearing BALB/c mouse at 10 to 20 uCi after 5 mins; assay type: ADME, organism-based, Bone element; conditions: in vivo; how it was run: as §1
Heart [7] = test: Biodistribution in heart of mouse EMT6 tumor bearing BALB/c mouse at 10 to 20 uCi after 60 mins; assay type: ADME, organism-based; conditions: in vivo, 1 h; how it was run: as §1
Liver [8] = test: Biodistribution in liver of mouse EMT6 tumor bearing BALB/c mouse at 10 to 20 uCi after 5 mins; assay type: ADME, organism-based; conditions: in vivo; how it was run: as §1
Brain [9] = test: Biodistribution in brain of EMT6 tumor bearing BALB/c mouse at 10 to 20 uCi after 60 mins; assay type: ADME, organism-based; conditions: in vivo, 1 h; how it was run: as §1
Brain [10] = test: Biodistribution in brain of EMT6 tumor bearing BALB/c mouse at 10 to 20 uCi after 5 mins; assay type: ADME, organism-based; conditions: in vivo; how it was run: as §1
EMT6 [11] = test: Biodistribution in tumor of mouse EMT6 tumor bearing BALB/c mouse at 10 to 20 uCi after 60 mins; assay type: ADME, organism-based; conditions: emt6, 1 h; how it was run: as §1
Lung [12] = test: Biodistribution in lung of mouse EMT6 tumor bearing BALB/c mouse at 10 to 20 uCi after 5 mins; assay type: ADME, organism-based; conditions: in vivo; how it was run: as §1
Lung [13] = test: Biodistribution in lung of mouse EMT6 tumor bearing BALB/c mouse at 10 to 20 uCi after 60 mins; assay type: ADME, organism-based; conditions: in vivo, 1 h; how it was run: as §1
Bone [14] = test: Biodistribution in bone of mouse EMT6 tumor bearing BALB/c mouse at 10 to 20 uCi after 60 mins; assay type: ADME, organism-based, Bone element; conditions: in vivo, 1 h; how it was run: as §1
Muscle tissue [15] = test: Biodistribution in muscle of mouse EMT6 tumor bearing BALB/c mouse at 10 to 20 uCi after 60 mins; assay type: ADME, organism-based; conditions: in vivo, 1 h; how it was run: as §1
Blood [16] = test: Biodistribution in blood of mouse EMT6 tumor bearing BALB/c mouse at 10 to 20 uCi after 120 mins; assay type: ADME, organism-based; conditions: in vivo, 2 h; how it was run: as §1
Adipose tissue [17] = test: Biodistribution in fat of mouse EMT6 tumor bearing BALB/c mouse at 10 to 20 uCi after 60 mins; assay type: ADME, organism-based; conditions: in vivo, 1 h; how it was run: as §1
Lung [18] = test: Biodistribution in lung of mouse EMT6 tumor bearing BALB/c mouse at 10 to 20 uCi after 30 mins; assay type: ADME, organism-based; conditions: in vivo, 0.5 h; how it was run: as §1
Blood [19] = test: Biodistribution in blood of mouse EMT6 tumor bearing BALB/c mouse at 10 to 20 uCi after 60 mins; assay type: ADME, organism-based; conditions: in vivo, 1 h; how it was run: as §1
Bone [20] = test: Biodistribution in bone of mouse EMT6 tumor bearing BALB/c mouse at 10 to 20 uCi after 30 mins; assay type: ADME, organism-based, Bone element; conditions: in vivo, 0.5 h; how it was run: as §1
Heart [21] = test: Biodistribution in heart of mouse EMT6 tumor bearing BALB/c mouse at 10 to 20 uCi after 30 mins; assay type: ADME, organism-based; conditions: in vivo, 0.5 h; how it was run: as §1
Kidney [22] = test: Biodistribution in kidney of mouse EMT6 tumor bearing BALB/c mouse at 10 to 20 uCi after 5 mins; assay type: ADME, organism-based; conditions: in vivo; how it was run: as §1
Heart [23] = test: Biodistribution in heart of mouse EMT6 tumor bearing BALB/c mouse at 10 to 20 uCi after 5 mins; assay type: ADME, organism-based; conditions: in vivo; how it was run: as §1
Kidney [24] = test: Biodistribution in kidney of mouse EMT6 tumor bearing BALB/c mouse at 10 to 20 uCi after 60 mins; assay type: ADME, organism-based; conditions: in vivo, 1 h; how it was run: as §1
EMT6 [25] = test: Biodistribution in tumor of mouse EMT6 tumor bearing BALB/c mouse at 10 to 20 uCi after 120 mins; assay type: ADME, organism-based; conditions: emt6, 2 h; how it was run: as §1
Kidney [26] = test: Biodistribution in kidney of mouse EMT6 tumor bearing BALB/c mouse at 10 to 20 uCi after 30 mins; assay type: ADME, organism-based; conditions: in vivo, 0.5 h; how it was run: as §1
Muscle tissue [27] = test: Biodistribution in muscle of mouse EMT6 tumor bearing BALB/c mouse at 10 to 20 uCi after 120 mins; assay type: ADME, organism-based; conditions: in vivo, 2 h; how it was run: as §1
Liver [28] = test: Biodistribution in liver of mouse EMT6 tumor bearing BALB/c mouse at 10 to 20 uCi after 30 mins; assay type: ADME, organism-based; conditions: in vivo, 0.5 h; how it was run: as §1
Lung [29] = test: Biodistribution in lung of mouse EMT6 tumor bearing BALB/c mouse at 10 to 20 uCi after 120 mins; assay type: ADME, organism-based; conditions: in vivo, 2 h; how it was run: as §1
Muscle tissue [30] = test: Biodistribution in muscle of EMT6 tumor bearing BALB/c mouse at 10 to 20 uCi after 5 mins; assay type: ADME, organism-based; conditions: in vivo; how it was run: as §1
Adipose tissue [31] = test: Biodistribution in fat of mouse EMT6 tumor bearing BALB/c mouse at 10 to 20 uCi after 5 mins; assay type: ADME, organism-based; conditions: in vivo; how it was run: as §1
Muscle tissue [32] = test: Biodistribution in muscle of mouse EMT6 tumor bearing BALB/c mouse at 10 to 20 uCi after 30 mins; assay type: ADME, organism-based; conditions: in vivo, 0.5 h; how it was run: as §1
Adipose tissue [33] = test: Biodistribution in fat of mouse EMT6 tumor bearing BALB/c mouse at 10 to 20 uCi after 30 mins; assay type: ADME, organism-based; conditions: in vivo, 0.5 h; how it was run: as §1
EMT6 [34] = test: Biodistribution in tumor of EMT6 tumor bearing BALB/c mouse 10 to 20 uCi after 30 mins; assay type: ADME, organism-based; conditions: emt6, 0.5 h; how it was run: as §1
Bone [35] = test: Biodistribution in bone of mouse EMT6 tumor bearing BALB/c mouse at 10 to 20 uCi after 120 mins; assay type: ADME, organism-based, Bone element; conditions: in vivo, 2 h; how it was run: as §1
Brain [36] = test: Biodistribution in brain of mouse EMT6 tumor bearing BALB/c mouse at 10 to 20 uCi after 120 mins; assay type: ADME, organism-based; conditions: in vivo, 2 h; how it was run: as §1
EMT6 [37] = test: Biodistribution in tumor of mouse EMT6 tumor bearing BALB/c mouse at 10 to 20 uCi after 5 mins; assay type: ADME, organism-based; conditions: emt6, 5 min; how it was run: as §1
Adipose tissue [38] = test: Biodistribution in fat of mouse EMT6 tumor bearing BALB/c mouse at 10 to 20 uCi after 120 mins; assay type: ADME, organism-based; conditions: in vivo, 2 h; how it was run: as §1
Blood [39] = test: Biodistribution in blood of mouse EMT6 tumor bearing BALB/c mouse at 10 to 20 uCi after 5 mins; assay type: ADME, organism-based; conditions: in vivo; how it was run: as §1
Brain [40] = test: Biodistribution in brain of EMT6 tumor bearing BALB/c mouse at 10 to 20 uCi after 30 mins; assay type: ADME, organism-based; conditions: in vivo, 0.5 h; how it was run: as §1
[41] = Tumor to fat ratio of the drug in mouse EMT6 tumor bearing BALB/c mouse at 10 to 20 uCi after 2 hrs; assay type: ADME
How it was run: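 Tumor-bearing female Balb/c mice (EMT-6 s.c. allograft, ~0.2 cm3) given 10-20 µCi 18F tracer in saline i.v. via tail vein; ≥4 per group; killed 120 min later. Tissues weighed and gamma-counted; ratio = tumor %ID/g divided by that organ's %ID/g.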

## COc1cc2c(cc1OC)CN(CCCCNC(=O)c1cc(I)ccc1OCC[18F])CC2
Liver [1]
  Drug uptake: 7.31 % ID/g
Blood [2]
  Drug uptake: 4.3 % ID/g
Heart [3]
  Drug uptake: 1 % ID/g
Kidney [4]
  Drug uptake: 3.92 % ID/g
Liver [5]
  Drug uptake: 4.25 % ID/g
Bone [6]
  Drug uptake: 2.59 % ID/g
Heart [7]
  Drug uptake: 1.61 % ID/g
Liver [8]
  Drug uptake: 37.26 % ID/g
Brain [9]
  Drug uptake: 0.36 % ID/g
Brain [10]
  Drug uptake: 0.55 % ID/g
EMT6 [11]
  Drug uptake: 2.72 % ID/g
Lung [12]
  Drug uptake: 9.71 % ID/g
Lung [13]
  Drug uptake: 2.34 % ID/g
Bone [14]
  Drug uptake: 0.99 % ID/g
Muscle tissue [15]
  Drug uptake: 0.83 % ID/g
Blood [16]
  Drug uptake: 1.92 % ID/g
Adipose tissue [17]
  Drug uptake: 0.62 % ID/g
Lung [18]
  Drug uptake: 4.07 % ID/g
Blood [19]
  Drug uptake: 3.39 % ID/g
Bone [20]
  Drug uptake: 1.31 % ID/g
Heart [21]
  Drug uptake: 2.37 % ID/g
Kidney [22]
  Drug uptake: 36.07 % ID/g
Heart [23]
  Drug uptake: 3.22 % ID/g
Kidney [24]
  Drug uptake: 9.36 % ID/g
EMT6 [25]
  Drug uptake: 1.92 % ID/g
Kidney [26]
  Drug uptake: 17.43 % ID/g
Muscle tissue [27]
  Drug uptake: 0.6 % ID/g
Liver [28]
  Drug uptake: 17.35 % ID/g
Lung [29]
  Drug uptake: 1.36 % ID/g
Muscle tissue [30]
  Drug uptake: 1.52 % ID/g
Adipose tissue [31]
  Drug uptake: 2.32 % ID/g
Muscle tissue [32]
  Drug uptake: 1.12 % ID/g
Adipose tissue [33]
  Drug uptake: 1.04 % ID/g
EMT6 [34]
  Drug uptake: 2.81 % ID/g
Bone [35]
  Drug uptake: 1.67 % ID/g
Brain [36]
  Drug uptake: 0.37 % ID/g
EMT6 [37]
  Drug uptake: 2.54 % ID/g
Adipose tissue [38]
  Drug uptake: 0.44 % ID/g
Blood [39]
  Drug uptake: 4.6 % ID/g
Brain [40]
  Drug uptake: 0.44 % ID/g

## COc1cc2c(cc1OC)CN(CCCCNC(=O)c1cc(Br)ccc1OCC[18F])CC2
Liver [1]
  Drug uptake: 5.69 % ID/g
Blood [2]
  Drug uptake: 2.81 % ID/g
Heart [3]
  Drug uptake: 0.4 % ID/g
Kidney [4]
  Drug uptake: 1.12 % ID/g
Liver [5]
  Drug uptake: 2.3 % ID/g
Bone [6]
  Drug uptake: 2.9 % ID/g
Heart [7]
  Drug uptake: 1.04 % ID/g
Liver [8]
  Drug uptake: 32.6 % ID/g
Brain [9]
  Drug uptake: 0.32 % ID/g
Brain [10]
  Drug uptake: 1.09 % ID/g
EMT6 [11]
  Drug uptake: 2.09 % ID/g
Lung [12]
  Drug uptake: 12.08 % ID/g
Lung [13]
  Drug uptake: 1.6 % ID/g
Bone [14]
  Drug uptake: 1.12 % ID/g
Muscle tissue [15]
  Drug uptake: 0.58 % ID/g
Blood [16]
  Drug uptake: 0.52 % ID/g
Adipose tissue [17]
  Drug uptake: 0.38 % ID/g
Lung [18]
  Drug uptake: 3.08 % ID/g
Blood [19]
  Drug uptake: 1.69 % ID/g
Bone [20]
  Drug uptake: 1.17 % ID/g
Heart [21]
  Drug uptake: 1.55 % ID/g
Kidney [22]
  Drug uptake: 42.94 % ID/g
Heart [23]
  Drug uptake: 3.74 % ID/g
Kidney [24]
  Drug uptake: 6.92 % ID/g
EMT6 [25]
  Drug uptake: 0.96 % ID/g
Kidney [26]
  Drug uptake: 17.55 % ID/g
Muscle tissue [27]
  Drug uptake: 0.28 % ID/g
Liver [28]
  Drug uptake: 13.12 % ID/g
Lung [29]
  Drug uptake: 0.51 % ID/g
[41]
  Ratio: 6
Muscle tissue [30]
  Drug uptake: 1.95 % ID/g
Adipose tissue [31]
  Drug uptake: 2.85 % ID/g
Muscle tissue [32]
  Drug uptake: 0.98 % ID/g
Adipose tissue [33]
  Drug uptake: 0.96 % ID/g
EMT6 [34]
  Drug uptake: 2.59 % ID/g
Bone [35]
  Drug uptake: 1.28 % ID/g
Brain [36]
  Drug uptake: 0.2 % ID/g
EMT6 [37]
  Drug uptake: 3.28 % ID/g
Adipose tissue [38]
  Drug uptake: 0.15 % ID/g
Blood [39]
  Drug uptake: 3.57 % ID/g
Brain [40]
  Drug uptake: 0.4 % ID/g
